Measured values: ChEMBL document CHEMBL4138196, “Discovery and structure-activity relationship of novel 4-hydroxy-thiazolidine-2-thione derivatives as tumor cell specific pyruvate kinase M2 activators” (Eur J Med Chem, 2018)

Columns and labels:
[1] = tested on: NCI-H1299; assay: Antiproliferative activity against human H1299 cells after 48 hrs by MTS assay; format: functional, cell-based; details: NCI-H1299, 48 h
How it was run: (§1)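 Cells grown in RPMI 1640 with 9% FBS at 37°C, 5% CO2. 3000-10000 cells/well were left to attach 12 h, then given compound at five concentrations, or DMSO as vehicle control, for 48 h. MTS was added for 3 h at 37°C and absorbance read at 490 nm. IC50 (50% growth inhibition) was taken from triplicate dose-response curves.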

[2] = molecular target: Pyruvate kinase PKM (Homo sapiens, UniProt P14618); assay: Activation of N-terminal His -tagged human PKM2 expressed in Escherichia coli BL21 using PEP as substrate measured at 30 secs intervals for between 3 and 6 mins by fluorescent pyruvate kinase-lactate dehydrogenase coupled assay
Sequence of Pyruvate kinase PKM (P14618 whole entry): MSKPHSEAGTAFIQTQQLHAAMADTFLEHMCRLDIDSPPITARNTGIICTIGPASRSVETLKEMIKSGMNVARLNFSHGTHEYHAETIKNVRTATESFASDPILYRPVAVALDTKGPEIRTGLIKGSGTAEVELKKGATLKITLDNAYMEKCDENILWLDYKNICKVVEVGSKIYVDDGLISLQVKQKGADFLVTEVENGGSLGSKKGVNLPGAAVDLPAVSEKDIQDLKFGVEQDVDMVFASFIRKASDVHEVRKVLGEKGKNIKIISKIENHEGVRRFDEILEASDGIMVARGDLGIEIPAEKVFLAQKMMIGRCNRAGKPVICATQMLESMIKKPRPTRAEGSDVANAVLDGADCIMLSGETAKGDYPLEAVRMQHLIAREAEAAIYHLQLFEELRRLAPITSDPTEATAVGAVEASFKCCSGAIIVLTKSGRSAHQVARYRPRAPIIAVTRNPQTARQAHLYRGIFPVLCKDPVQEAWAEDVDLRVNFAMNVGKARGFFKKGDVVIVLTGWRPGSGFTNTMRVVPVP

[3] = tested on: PC-3; assay: Antiproliferative activity against human PC3 cells after 48 hrs by MTS assay; format: functional, cell-based; details: PC-3, 48 h; how it was run: as §1
[4] = tested on: HeLa; assay: Antiproliferative activity against human HeLa cells after 48 hrs by MTS assay; format: functional, cell-based; how it was run: as §1
[5] = tested on: HCT-116; assay: Antiproliferative activity against human HCT116 cells after 48 hrs by MTS assay; format: functional, cell-based; details: HCT-116, 48 h; how it was run: as §1
[6] = Antiproliferative activity against HELF after 48 hrs by MTS assay; design: species or system Homo sapiens; how it was run: as §1

IC50 [1] | AC50 [2] | IC50 [3] | IC50 [4] | IC50 [5] | SMILES | IC50 [6]
2470 nM | > 20000 nM | 6150 nM | 930 nM | 2320 nM | CN(c1ccc(C2(O)CSC(=S)N2Cc2cccnc2)cc1)S(=O)(=O)c1cccc2cccnc12 (stereo not given) | –
510 nM | > 20000 nM | 1530 nM | 340 nM | 410 nM | Cc1ccncc1CN1C(=S)SCC1(O)c1ccc(NS(=O)(=O)c2ccc3c(c2)OCCO3)cc1 (stereo not given) | 7210 nM
1020 nM | 17600 nM | 1350 nM | 510 nM | 920 nM | CS(=O)(=O)c1cccc(-c2ccc(CN3C(=S)SCC3(O)c3ccc(NS(=O)(=O)c4ccc5c(c4)OCCO5)cc3)cn2)c1 (stereo not given) | –
2960 nM | > 20000 nM | 3260 nM | 1400 nM | 3890 nM | O=[N+]([O-])c1cccc(-c2ccccc2S(=O)(=O)Nc2ccc(C3(O)CSC(=S)N3Cc3cccnc3)cc2)c1 (stereo not given) | –
1650 nM | > 20000 nM | 2400 nM | 690 nM | 1410 nM | O=c1ccc2cc(S(=O)(=O)Nc3ccc(C4(O)CSC(=S)N4Cc4cccnc4)cc3)ccc2o1 (stereo not given) | –
1810 nM | 1750 nM | 1280 nM | 550 nM | 1280 nM | O=S(=O)(Nc1ccc(C2(O)CSC(=S)N2Cc2cnc3ccccc3c2)cc1)c1ccc2c(c1)OCCO2 (stereo not given) | –
930 nM | 5950 nM | 930 nM | 590 nM | 2620 nM | COc1cccc(S(=O)(=O)Nc2ccc(C3(O)CSC(=S)N3Cc3cccnc3)cc2)c1 (stereo not given) | 6900 nM
1450 nM | > 20000 nM | 2680 nM | 550 nM | 1180 nM | O=S(=O)(Nc1ccc(C2(O)CSC(=S)N2Cc2cccnc2)cc1)c1ccccc1F (stereo not given) | –
750 nM | > 20000 nM | 700 nM | 470 nM | 660 nM | O=S(=O)(Nc1ccc(C2(O)CSC(=S)N2Cc2ccncc2)cc1)c1ccc2c(c1)OCCO2 (stereo not given) | 8310 nM
2700 nM | > 20000 nM | 2810 nM | 1100 nM | 6110 nM | O=S(=O)(Nc1ccc(C2(O)CSC(=S)N2Cc2cccnc2)cc1)c1ccccc1-c1ccccc1 (stereo not given) | –
1750 nM | > 20000 nM | 3870 nM | 610 nM | 2300 nM | O=[N+]([O-])c1ccccc1S(=O)(=O)Nc1ccc(C2(O)CSC(=S)N2Cc2cccnc2)cc1 (stereo not given) | –
1720 nM | 2150 nM | 920 nM | 550 nM | 850 nM | O=S(=O)(Nc1ccc(C2(O)CSC(=S)N2Cc2cnccn2)cc1)c1ccc2c(c1)OCCO2 (stereo not given) | –
1470 nM | > 20000 nM | 4110 nM | 770 nM | 1800 nM | N#Cc1ccc(S(=O)(=O)Nc2ccc(C3(O)CSC(=S)N3Cc3cccnc3)cc2)cc1 (stereo not given) | –
1630 nM | 1190 nM | 1580 nM | 550 nM | 2410 nM | Cc1ccccc1S(=O)(=O)Nc1ccc(C2(O)CSC(=S)N2Cc2cccnc2)cc1 (stereo not given) | –
810 nM | > 20000 nM | 1520 nM | 460 nM | 1650 nM | O=S(=O)(Nc1ccc(C2(O)CSC(=S)N2Cc2cccnc2)cc1)c1ccc2ccccc2c1 (stereo not given) | 8050 nM
2120 nM | > 20000 nM | 1950 nM | 780 nM | 1840 nM | O=C1COc2ccc(S(=O)(=O)Nc3ccc(C4(O)CSC(=S)N4Cc4cccnc4)cc3)cc2N1 (stereo not given) | –
1240 nM | > 20000 nM | 8620 nM | 1330 nM | 3450 nM | O=S(=O)(Nc1ccc(C2(O)CSC(=S)N2Cc2cccnc2)cc1)c1ccccc1N1CCOCC1 (stereo not given) | –
> 20000 nM | > 20000 nM | > 20000 nM | > 20000 nM | > 20000 nM | O=S(=O)(Nc1ccc(-c2csc(=S)n2Cc2cccnc2)cc1)c1cccc2cccnc12 | –
1550 nM | 7240 nM | 2440 nM | 1260 nM | 3320 nM | O=S(=O)(Cc1ccccc1)Nc1ccc(C2(O)CSC(=S)N2Cc2cccnc2)cc1 (stereo not given) | –

IC50 [1] | AC50 [2] | IC50 [3] | IC50 [4] | IC50 [5] | SMILES | IC50 [6]
1620 nM | > 20000 nM | 4510 nM | 1110 nM | 3690 nM | COc1ccc(Cl)cc1S(=O)(=O)Nc1ccc(C2(O)CSC(=S)N2Cc2cccnc2)cc1 (stereo not given) | –
1310 nM | > 20000 nM | 1400 nM | 570 nM | 3500 nM | O=S(=O)(Nc1ccc(C2(O)CSC(=S)N2Cc2cccnc2)cc1)c1ccc(F)cc1 (stereo not given) | –
1200 nM | > 20000 nM | 940 nM | 440 nM | 2180 nM | Cc1ccc(S(=O)(=O)Nc2ccc(C3(O)CSC(=S)N3Cc3cccnc3)cc2)cc1 (stereo not given) | –
1440 nM | 2960 nM | 990 nM | 450 nM | 1700 nM | O=S(=O)(Nc1ccc(C2(O)CSC(=S)N2Cc2cccnc2)cc1)c1ccccc1 (stereo not given) | –
790 nM | 7070 nM | 1330 nM | 450 nM | 770 nM | O=S(=O)(Nc1ccc(C2(O)CSC(=S)N2Cc2ccc3nccn3c2)cc1)c1ccc2c(c1)OCCO2 (stereo not given) | 4910 nM
1250 nM | > 20000 nM | 2200 nM | 860 nM | 1560 nM | CS(=O)(=O)Nc1ccc(C2(O)CSC(=S)N2Cc2cccnc2)cc1 (stereo not given) | –
2000 nM | 1410 nM | 1260 nM | 760 nM | 1550 nM | O=S(=O)(Nc1ccc(C2(O)CSC(=S)N2Cc2cccnc2)cc1)c1c[nH]c2ncccc12 (stereo not given) | –
1530 nM | > 20000 nM | 1690 nM | 630 nM | 2610 nM | O=S(=O)(Nc1ccc(C2(O)CSC(=S)N2Cc2cccnc2)cc1)c1cccc2ccccc12 (stereo not given) | –
1680 nM | 6250 nM | 1110 nM | 1140 nM | 1730 nM | Cc1cccc(S(=O)(=O)Nc2ccc(C3(O)CSC(=S)N3Cc3cccnc3)cc2)c1 (stereo not given) | –
830 nM | > 20000 nM | 1130 nM | 410 nM | 740 nM | COc1ncccc1CN1C(=S)SCC1(O)c1ccc(NS(=O)(=O)c2ccc3c(c2)OCCO3)cc1 (stereo not given) | 10400 nM
1220 nM | > 20000 nM | 1310 nM | 260 nM | 2720 nM | O=[N+]([O-])c1ccc(S(=O)(=O)Nc2ccc(C3(O)CSC(=S)N3Cc3cccnc3)cc2)cc1 (stereo not given) | –
2430 nM | 520 nM | 2350 nM | 840 nM | 2110 nM | O=S(=O)(Nc1ccc(C2(O)CSC(=S)N2Cc2cccnc2)cc1)c1cccc2cccnc12 (stereo not given) | –
960 nM | 4690 nM | 1070 nM | 480 nM | 1750 nM | COc1ccc(S(=O)(=O)Nc2ccc(C3(O)CSC(=S)N3Cc3cccnc3)cc2)cc1 (stereo not given) | 8630 nM
1750 nM | > 20000 nM | 1330 nM | 940 nM | 1650 nM | Cc1cc(C)c(S(=O)(=O)Nc2ccc(C3(O)CSC(=S)N3Cc3cccnc3)cc2)c(C)c1 (stereo not given) | –
1230 nM | 1470 nM | 1250 nM | 420 nM | 1440 nM | O=S(=O)(Nc1ccc(C2(O)CSC(=S)N2Cc2cccnc2)cc1)c1cccs1 (stereo not given) | –
1280 nM | > 20000 nM | 2160 nM | 620 nM | 1040 nM | O=S(=O)(Nc1ccc(C2(O)CSC(=S)N2CCc2cccnc2)cc1)c1ccc2c(c1)OCCO2 (stereo not given) | –
7830 nM | – | 4570 nM | – | 1370 nM | CC(=O)O[C@H]1C(=O)[C@@]2(C)[C@H]([C@H](OC(=O)c3ccccc3)[C@]3(O)C[C@H](OC(=O)[C@H](O)[C@@H](NC(=O)c4ccccc4)c4ccccc4)C(C)=C1C3(C)C)[C@]1(OC(C)=O)CO[C@@H]1C[C@@H]2O [PACLITAXEL] | –
1650 nM | 740 nM | 4290 nM | 710 nM | 1640 nM | O=C1CCc2cc(S(=O)(=O)Nc3ccc(C4(O)CSC(=S)N4Cc4cccnc4)cc3)ccc2N1 (stereo not given) | –
1140 nM | > 20000 nM | 2190 nM | 480 nM | 4110 nM | O=S(=O)(Nc1ccc(C2(O)CSC(=S)N2Cc2cccnc2)cc1)c1cccc(F)c1 (stereo not given) | –
